Sampled rows, rich in hits. Any-hit rate of the full collection: about 0.91%.
PMI act: activators of human PMI, primary screen, biochemical, fluorescence intensity, near-Km mannose 6-phosphate; hit rate 0.005% among 190,000; purified human PMI, coupled resazurin fluorescence, 20 min; stronger effect = higher value; 1 = vehicle control, 0 substrate-free wells; Mannose-6-phosphate isomerase (Homo sapiens), P34949; activation factor at 20 µM;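 active = activation factor of 2 or more at 20 µM, relative to plate controls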
G6PDH counter: L. mesenteroides G6PDH inhibitors, counter-screen for G6PDH-coupled screening assays, biochemical, Leuconostoc mesenteroides enzyme; glucose-6-phosphate dehydrogenase [Leuconostoc mesenteroides]; Purified L. mesenteroides G6PDH, diaphorase/resazurin coupled fluorescence, 45 min; inhibition, % at 5 µM; hit rate 0.12% among 200,000; AID 1020, 2008; in the data active = inhibition above about 50%
TbHK1 inh: Trypanosoma brucei hexokinase 1 inhibitors, primary screen, biochemical, G6PDH-coupled NADH absorbance, MLSCN library; recombinant TbHK1, G6PDH-coupled NADH A340; inhibition, % at 10 µM; hexokinase 1 [Trypanosoma brucei]; hit rate 0.11% among 220,000;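 active = inhibition of 50% or more in the single-dose primary screen; inactive = inhibition below 50%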
PMI act hi M6P: human PMI activators, high substrate, primary screen, biochemical, fluorescence intensity, near-saturating mannose 6-phosphate; activation factor at 20 µM; Mannose-6-phosphate isomerase (Homo sapiens), P34949; hit rate 0.34% among 190,000; coupled PMI enzyme assay, resazurin fluorescence, 20 min; stronger effect = higher value; 1 = untreated enzyme, 0 = substrate-free blank;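 active = activation factor of 2 or more at 20 µM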
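Test system: human phosphomannose isomerase with PGI, G6PDH, diaphorase coupling enzymes / Doses: 20 µM compound, 1% DMSO / Times: enzyme reaction with compound 20 min at room temperature / Measured by: Diaphorase-driven resazurin-to-resorufin fluorescence, excitation 544, emission 590 nm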
p97 inhibitor: inhibitors of human p97 ATPase, primary screen, biochemical; Transitional endoplasmic reticulum ATPase (Homo sapiens), P55072; recombinant p97 ATPase, Kinase-Glo ATP luminescence, 3 h; inhibition, % at 8 µM; hit rate 0.42% among 220,000; in the data active = inhibition above about 15%
Target sequence (P55072 whole entry, looked up): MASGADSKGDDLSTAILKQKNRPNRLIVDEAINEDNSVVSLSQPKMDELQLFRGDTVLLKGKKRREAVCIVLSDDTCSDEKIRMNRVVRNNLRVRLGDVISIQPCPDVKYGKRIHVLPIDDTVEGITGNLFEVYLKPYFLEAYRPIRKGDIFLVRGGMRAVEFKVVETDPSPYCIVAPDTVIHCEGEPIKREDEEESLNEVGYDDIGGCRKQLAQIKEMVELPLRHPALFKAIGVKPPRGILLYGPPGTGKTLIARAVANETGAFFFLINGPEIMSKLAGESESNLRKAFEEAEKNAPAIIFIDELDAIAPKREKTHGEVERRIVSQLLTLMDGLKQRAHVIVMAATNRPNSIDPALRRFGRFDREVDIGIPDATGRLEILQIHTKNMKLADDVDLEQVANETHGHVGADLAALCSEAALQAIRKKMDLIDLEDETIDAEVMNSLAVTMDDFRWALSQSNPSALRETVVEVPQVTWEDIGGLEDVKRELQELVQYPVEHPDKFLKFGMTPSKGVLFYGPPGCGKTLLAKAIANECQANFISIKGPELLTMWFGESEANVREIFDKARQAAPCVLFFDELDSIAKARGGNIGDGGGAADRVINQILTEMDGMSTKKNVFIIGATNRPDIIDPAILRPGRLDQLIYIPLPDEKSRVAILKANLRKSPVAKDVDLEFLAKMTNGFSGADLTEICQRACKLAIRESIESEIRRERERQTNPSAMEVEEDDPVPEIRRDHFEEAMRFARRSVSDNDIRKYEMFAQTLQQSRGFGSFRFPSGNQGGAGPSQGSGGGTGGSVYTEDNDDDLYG
Redox H2O2 prof: compounds producing H2O2 with reducing agent – biochemical, NIH compound library profiling, artefact control for MLSCN library redox annotation, primary screen | DTT-dependent redox cycling H2O2, phenol red/HRP absorbance; 100% = 100 µM peroxide control, 0% = buffer | activation, % at 10 µM | hit rate 0.03% among 200,000 | AID 878, 2007;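 active = activation of at least 50% relative to the plate's high and low controls in the primary single-dose screen; inactive = activation below 50%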;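 also: compound incubated with DTT at 0.8 mM final as the reducing agent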
Large screens that a line does not name were inactive.

NC(=O)C1(N2CCCCC2)CCN(C(=S)Nc2cc(F)cc(F)c2)CC1	none
CCC12CSc3nc(Cl)ccc3N1C(=O)C(=O)N2C (stereo not given)	none (no result: PMI act, G6PDH counter, PMI act hi M6P, Redox H2O2 prof)
Cc1ccc(C(=O)NS(=O)(=O)c2ccc(N=NN(C)C)cc2)cc1	PMI act hi M6P 2
Cn1c(=O)c2c(nc(CN3CCc4ccccc4C3)n2CCCO)n(C)c1=O	PMI act hi M6P 2.2
CCCCCCCCCCCCCCCC[n+]1ccc(C(N)=O)cc1	TbHK1 inh 64
O=C(CSc1ncnc2c1cnn2CCO)Nc1cccc(C(F)(F)F)c1	none
C=CCc1cccc2cc(C(=O)Nc3ccccc3C(=O)O)c(=O)oc12	p97 inhibitor 22
CC(C)Sc1nc2c(c(=O)[nH]c(=O)n2C)n1C	none
O=[N+]([O-])c1cc(CN2CCN(c3ccccc3)CC2)c(O)c2ncccc12	G6PDH counter 62
Cc1ccc2c(ccc(=S)n2C)c1	PMI act hi M6P 2.7
CCCC(=O)Nc1ccc(C(N)=O)cc1	none
O=C(Nc1nccs1)C1CCN(S(=O)(=O)c2c(Cl)cccc2Cl)CC1	none
CCCCN(CC)CCNC(=O)CN(C)S(=O)(=O)c1ccc2c(c1)c(=O)n(C)c(=O)n2C	p97 inhibitor 15
CCOC(=O)C(=O)NNc1ccc(C)cc1	PMI act hi M6P 2
Cc1c(NS(=O)(=O)c2cc(NC(=O)CCN3CCCC(C)C3)ccc2Cl)c(=O)n(-c2ccccc2)n1C (stereo not given)	none
Cc1ccc2c(C)cc(=S)[nH]c2c1	PMI act hi M6P 2.8
O=c1[nH]cc(N(CCO)CCO)c(=O)[nH]1	none (no result: PMI act, G6PDH counter, PMI act hi M6P, Redox H2O2 prof)
CC(C)(C)NC(=O)NC(=O)COC(=O)c1cc[n+]([O-])cc1	none
O=c1sc(/C=N/Nc2ccccc2)c(Cl)n1Cc1ccccc1	PMI act hi M6P 2.1
N#C[C@H]1[C@H](c2ccccc2)[C@](C#N)(C(=O)c2ccccc2)[C@@H]2C=Cc3ccccc3N21	none
Nc1ccc2c(c1)C(=O)C(=O)c1ccccc1-2	G6PDH counter 58.0, p97 inhibitor 30.8
O=C1CCCC/C1=N\Nc1ccc(OCc2ccccc2)cc1	PMI act hi M6P 2.5
O=[N+]([O-])c1cc(CN2CCOCC2)c2cccnc2c1O	G6PDH counter 55
Oc1ccc(/C=N/Nc2cc(N3CCCC3)nc(N3CCCC3)n2)cc1	G6PDH counter 52
Cc1onc(-c2c(Cl)cccc2Cl)c1C(=O)O/N=C(\C#N)c1ccccc1	p97 inhibitor 15 (no result: PMI act, G6PDH counter, PMI act hi M6P, Redox H2O2 prof)
C/C(=N\NC(=O)c1ccc(Cl)cc1)c1ccc(Br)s1	none
COc1ccc(S(=O)(=O)N=Nc2c(O)[nH]c3ccccc23)cc1	PMI act hi M6P 2.5
COc1ccccc1N=C1SC(C(=O)Nc2cccc(Cl)c2Cl)C(N)=C1C(N)=O (stereo not given)	none (no result: PMI act, G6PDH counter, PMI act hi M6P, Redox H2O2 prof)
COc1ccc(-c2csc(NC(=O)c3ccc(OCC(=O)N4CCOCC4)c(OC)c3)n2)cc1OC	none (no result: Redox H2O2 prof)
C=C1c2ccccc2NC(=O)N1c1ccc(C)cc1	PMI act hi M6P 2.1
CCCOC(=O)C(=O)NNc1ccccc1	PMI act hi M6P 2.9
COC1=C(c2ccccc2)C(=O)c2ccccc2C1=O	PMI act 2
COc1ccc(N2CC(C(=O)N/N=C/c3ccc(C)cc3)CC2=O)cc1 (stereo not given)	p97 inhibitor 15
CC(=O)N(C)C1=C(N2CCOCC2)C(=O)c2ccccc2C1=O	G6PDH counter 55
CCCCNC(=O)Nc1cc(C(=O)OC)ccc1Cl	none
CC(=O)N(C1=C(N2CCOCC2)C(=O)c2ccccc2C1=O)c1ccc(C(=O)O)cc1	none (no result: PMI act, G6PDH counter, PMI act hi M6P, Redox H2O2 prof)
COC(=O)c1c(C)[nH]c(-c2csc(N)n2)c1C	none
Cc1cccc2cc3c(N)c(C(=O)N4CCOCC4)sc3nc12	PMI act hi M6P 2.1
COc1ccc(-c2c3c([nH]c(=S)c2C#N)CCC3)cc1	PMI act hi M6P 2.1
Cc1ccc(C)c(S(=O)(=O)C(C#N)c2nc3ccccc3nc2N2CCOCC2)c1 (stereo not given)	none
CSCC[C@H](NC(=O)OC(C)(C)C)c1nnc(SCC(=O)Nc2c(C)cccc2C)o1	TbHK1 inh 51.3
CCOC(=O)c1sc(NC(C)=O)nc1C	none
C/C(=N\NC(=O)c1cccc(N/N=C(\C)c2cc(O)ccc2O)c1)c1cc(O)ccc1O	PMI act hi M6P 3
CN1c2ccsc2/C(=N/Nc2ccccc2)CS1(=O)=O	PMI act hi M6P 2.1
Fc1ccc(-c2csc(=S)[nH]2)cc1	PMI act hi M6P 2.4
Cc1cc(C)c(NC(=S)N(CCc2ccncc2)C(C)C)c(C)c1	none
CCCCc1c(C)nc2ccc(Br)cc2c1SCCC#N	none
CCCCN(C(=O)/C=C/c1ccco1)c1c(N)n(Cc2ccccc2)c(=O)[nH]c1=O	none
Cc1ccc(N2C(=O)c3cccc4cccc(c34)C2=O)cc1	none
CCOC(=O)C1=C(C)NC(=O)C1CC(=O)Nc1ccccc1 (stereo not given)	PMI act 2.1, PMI act hi M6P 3
Cc1ccc(Cl)c2c1=NC(=O)C=2c1[nH]c(=S)[nH]c1O	none
O/N=C(/CCc1ccccc1)C1(O)CCCCC1	none
O=C(Nc1ccc(F)cc1)c1nc2c(nnn2Cc2cccc3ccccc23)c(=O)[nH]1	none (no result: PMI act, G6PDH counter, PMI act hi M6P, Redox H2O2 prof)
Cc1cccc(S(=O)(=O)C(C#N)c2nc3ccccc3nc2N2CCCC2)c1 (stereo not given)	p97 inhibitor 20
O=C(O)c1ccccc1C(=O)NNc1ccc(Cl)cc1Cl	PMI act hi M6P 2.7
O=c1[nH]c(C(Cl)Cl)nc2sc3c(c12)CCN(Cc1ccccc1)C3	PMI act hi M6P 2.6
CCOC(=O)c1sc(-n2[nH]c(C)cc2=O)nc1C	PMI act hi M6P 2.4
O=C(CCCN1C(=O)/C(=C\c2cccs2)SC1=S)Nc1cccc(C(=O)O)c1	none
C/C(=N\NC(=S)NC(C)C)c1ccc(-n2ccnc2)cc1	none
O=C(Sc1nnnn1C1CCCCC1)c1cccs1	PMI act hi M6P 2.2
Cc1ccc(S(=O)(=O)CC2CSc3nc4ccccc4n32)cc1 (stereo not given)	none
O=C(Nn1c(-c2ccc(F)cc2)nc2ccccc2c1=O)C1CCCCC1	none
CC(=O)c1cc(NC(=O)c2ccccc2)c(=O)oc1C	PMI act hi M6P 2.1
CC(=O)NC(c1ccc(C)cc1)c1cc([N+](=O)[O-])c2cccnc2c1O (stereo not given)	G6PDH counter 61
CCC(NC(C)C)C(O)c1ccc(O)c(O)c1 (stereo not given)	G6PDH counter 62.7
O=C1NC(=S)S/C1=C\c1ccc(SCc2ccco2)o1	p97 inhibitor 53
N#Cc1c(-c2ccccc2Cl)cc(-c2ccccc2)nc1Br	none
CN1CCN(c2nc3ccccc3nc2C(C#N)S(=O)(=O)c2ccccc2)CC1 (stereo not given)	none (no result: PMI act, G6PDH counter, PMI act hi M6P, Redox H2O2 prof)

High-throughput results (PubChem)
